YB-1 expr inh: YB-1 expression inhibition. U2OS, qRT-PCR YB-1 vs CDIP delta delta Cp, 16 h; active compounds read high; zero = DMSO, each unit about twofold. delta delta Cp (YB-1 minus CDIP) (test concentration not listed). 30,000 tested, 0.37% active;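 active = delta delta Cp rounded down to an integer at or above 3, about 3 SD of DMSO wells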;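 note: higher means less YB-1 transcript or more CDIP transcript relative to DMSO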
T cruzi intra: intracellular Trypanosoma cruzi inhibition; intracellular Trypanosoma cruzi in host cells, plate reader; activity score (inhibition), % at 5.01 µM; 22,000 tested, 4.9% active; AID 651903; in the data active = activity score above about 55%; inconclusive = no clear call, values can overlap the other calls;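 note: parasites and compound incubated about four days before reading; 0% = median of neutral control wells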
INS-1E rescue: preserves ATP levels in cytokine-treated INS-1E cells. INS-1E cytokine-induced death, ATP luminescence, 48 h; normalised: neutral wells 0, positive control 100. protection from cytokine-induced ATP loss, % at 10 µM. 20,000 tested, 0.1% active. AID 488910;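 active = mean replicate protection from cytokine-induced ATP loss at least 50% and at least 75% of replicates each reaching 50%; inconclusive = meets only one of the two criteria, mean or replicate share; inactive = fails both the mean and replicate share criteria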
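Assay system – rat INS-1E insulinoma cell line · Quantity – 8000 cells per well · Buffer or medium – RPMI without phenol red, 5% FBS · Schedule – 48 h co-treatment, 10 min post-lysis read · Technique – luminescent ATP assay (CellTiter-Glo)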
Starred values were filed as active, the others as inactive; ? = inconclusive; . = no result shown. Shown is part of a subset that was picked to be rich in hits.

SMILES	YB-1 expr inh	T cruzi intra	INS-1E rescue
CSc1sc(C(=O)NN)cc1-c1nc(C)cs1	0.4	.	.
COc1ccc(S(=O)(=O)Nc2ccc3c(c2)CC(=O)N([C@H](C)CO)C[C@@H](C)[C@H](CN(C)Cc2ccccc2)O3)cc1	0.13	66*	3
CC1(NC(=S)Nc2ccc(O)cc2)CCS(=O)(=O)C1 (centres undefined)	0.59	.	.
COc1ccc(CN(C)C[C@H]2Oc3c(NC(=O)c4ccncc4)cccc3C(=O)N([C@@H](C)CO)C[C@@H]2C)cc1	-0.23	83*	-2
C[C@H](CO)N1C[C@H](C)[C@@H](CN(C)C(=O)Nc2ccc(C(F)(F)F)cc2)Oc2ccc(NC(=O)Nc3ccc(C(F)(F)F)cc3)cc2C1=O	0.12	?	-103
Cc1cc(O)c(C)c2c1Oc1c(C)c(O)cc(C)c1C(=O)O2	-0.68	.	.
C[C@@H]1CN([C@H](C)CO)C(=O)c2cccc(NC(=O)NC3CCCCC3)c2O[C@@H]1CN(C)Cc1ccc(C(=O)Nc2ccccc2N)cc1	0.11	67*	17
C[C@@H]1CN([C@H](C)CO)C(=O)c2cccc(NC(=O)c3ccncc3)c2O[C@@H]1CN(C)Cc1ccc(Oc2ccccc2)cc1	0.24	81*	-16
C[C@H]1CN([C@@H](C)CO)C(=O)Cc2cc(NC(=O)Nc3ccc(F)cc3)ccc2O[C@H]1CN(C)Cc1ccc(C(=O)Nc2ccccc2N)cc1	-0.71	56*	-6
O=C(O)c1ccc(NS(=O)(=O)c2cc3c4c(cccc4c2)C(=O)NC3=O)cc1	0.41	.	.
C[C@@H]1CN([C@H](C)CO)C(=O)Cc2cc(NS(=O)(=O)c3ccccc3)ccc2O[C@@H]1CN(C)Cc1ccc(C(F)(F)F)cc1	-0.12	59*	-28
C[C@@H]1CN([C@@H](C)CO)C(=O)c2cccc(NC(=O)c3nc4ccccc4s3)c2O[C@H]1CN(C)Cc1ccc2c(c1)OCO2	-0.074	61*	-25
CS(=O)(=O)N1N=C(c2ccc(Br)cc2)CC1c1cc2ccccc2nc1Cl (centres undefined)	-0.24	.	.
C[C@@H]1CN([C@H](C)CO)C(=O)Cc2cc(NS(=O)(=O)c3ccccc3)ccc2O[C@@H]1CN(C)S(=O)(=O)c1ccc(Cl)cc1	-0.01	68*	0
C[C@H]1CN([C@@H](C)CO)C(=O)c2cc(NC(=O)Nc3ccc4c(c3)OCO4)ccc2O[C@@H]1CN(C)Cc1ccc2c(c1)OCO2	-0.097	-2	-4
CCOC(=O)c1ccc2nc(C(F)(F)F)nc(N3CCCCC3)c2c1	0.83	.	.
C[C@H](CO)N1C[C@H](C)[C@H](CN(C)Cc2ccncc2)Oc2ncc(-c3ccc(F)cc3)cc2C1=O	-0.18	7	.
C[C@H]1CN([C@@H](C)CO)C(=O)Cc2cc(NC(=O)Cc3ccccc3)ccc2O[C@@H]1CN(C)Cc1ccc(-c2ccccc2)cc1	-0.046	64*	-19
O=C(NO)c1ccc(C(=O)N/N=C/c2cccc(Oc3ccccc3)c2)cc1	0.61	3	5
FC(F)(F)c1cccc(-n2c(Cn3nnc(N4CCOCC4)n3)n[nH]c2=S)c1	-0.005	.	.
C[C@@H]1CN([C@H](C)CO)C(=O)c2cccc(NC(=O)c3cnccn3)c2O[C@H]1CN(C)Cc1ccc(Oc2ccccc2)cc1	-0.19	33	-22
C=CC1(C)C=C2CCC3C(C)(C)C(O[C@@H]4O[C@@H](CO)[C@H](O)[C@H]4O)CCC3(C)C2CC1O[C@@H]1O[C@H](CO)[C@@H](O)[C@H](O)[C@H]1O (some centres undefined)	0.91	.	.
C[C@H](CO)N1C[C@H](C)[C@H](CN(C)S(=O)(=O)c2ccc(Oc3ccccc3)cc2)OCc2cnnn2CCCC1=O	0.24	70*	8
C[C@@H]1CCCCO[C@@H](CN(C)Cc2ccc(Cl)c(Cl)c2)[C@@H](C)CN([C@H](C)CO)C(=O)c2cc(NC(=O)Nc3ccc(C(F)(F)F)cc3)ccc2O1	-0.26	76*	-18
O=S(=O)(Cc1ccco1)Cc1nc(-c2ccc(-c3ccccc3)cc2)cs1	0.52	.	.
SMILES	YB-1 expr inh	T cruzi intra	INS-1E rescue
C[C@@H]1CCCCO[C@H](CN(C)CC2CCCCC2)[C@@H](C)CN([C@H](C)CO)C(=O)c2cc(NC(=O)c3ccncc3)ccc2O1	6.4*	-2	-2
C[C@@H]1CN([C@@H](C)CO)C(=O)Cc2cc(NC(=O)Nc3cccc4ccccc34)ccc2O[C@@H]1CN(C)Cc1ccc(-c2ccccc2)cc1	0.19	50	1
C[C@H]1CN([C@@H](C)CO)C(=O)c2cc(NC(=O)Nc3ccc(C(F)(F)F)cc3)ccc2O[C@H]1CN(C)Cc1ccc(C(F)(F)F)cc1	-0.38	?	-14
C=C(C)C(=O)Nc1ccc(O)c(-c2nc3ccccc3[nH]2)c1	-0.15	.	.
C(=C\c1ccccc1)/CSc1nc2ccccc2[nH]1	0.14	.	.
C[C@@H]1CN([C@@H](C)CO)C(=O)Cc2cc(NS(=O)(=O)c3ccc(Cl)cc3)ccc2O[C@@H]1CN(C)Cc1ccc(C(F)(F)F)cc1	0.19	58*	-20
C[C@@H]1CN([C@H](C)CO)C(=O)c2cccc(NC(=O)c3ccncc3)c2O[C@H]1CN(C)Cc1ccc(C(=O)Nc2ccccc2N)cc1	-0.31	9	0
O=S(=O)(N[C@H]1CCN(Cc2ccc(OCCO)cc2)C1)c1cc(Cl)ccc1Cl	0.053	.	.
C=CC(C)(C)[C@@]12C[C@H]3C(=O)Nc4ccccc4C(=O)N3[C@@H]1Nc1ccccc12	-0.54	.	.
CCOc1ccc(Nc2nc3cc(C)ccc3cc2C)cc1	-0.16	.	.
CC1(C)CC[C@]2(C(=O)O)CC[C@]3(C)C(=CCC4[C@@]5(C)CC[C@H](O[C@@H]6O[C@H](CO)[C@@H](O)[C@H](O)[C@H]6O)C(C)(C)C5CC[C@]43C)[C@@H]2C1 (some centres undefined)	-0.53	.	.
C[C@@H]1CN([C@@H](C)CO)C(=O)Cc2cc(NC(=O)Nc3ccc(C(F)(F)F)cc3)ccc2O[C@@H]1CN(C)S(=O)(=O)c1cccs1	0.36	73*	-20
COc1ccc(NC(=O)Nc2ccc3c(c2)CC(=O)N([C@H](C)CO)C[C@@H](C)[C@@H](CN(C)Cc2ccc(-c4ccccc4)cc2)O3)cc1	-0.13	72*	-10
O=c1[nH]nc(SCc2ccccc2)n1-c1ccc(OCc2ccccc2)cc1	-0.036	.	.

Bioassay records deposited in PubChem by Broad Institute.
